From ChEMBL document CHEMBL1138845, “Design of non-nucleoside inhibitors of HIV-1 reverse transcriptase with improved drug resistance properties. 2” (J Med Chem, 2004) come the findings set out here.

SMILES strings stand for the structures. Some results are limits rather than exact numbers.

The subject of test [1] is HeLa. Description: Inhibitory concentration against human immunodeficiency virus type 1 (with Y188C resistant mutation) was determined in HeLa-CD4 MAGI assay. The class given is functional, cell-based. The method, boiled down:
(§1)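 Tested against a panel of recombinant, isogenic HIV-1 viruses, wild type and NNRTI-resistant strains carrying engineered single or double RT mutations. The readout was IC50.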

The subject of test [2] is HeLa. Description: Inhibitory concentration against human immunodeficiency virus type 1 (with K103N/Y181C resistant mutation) was determined in HeLa-CD4 MAGI assay. The format is functional, cell-based. The method, boiled down: as §1
For test [3], the system named is HeLa. The test can be described thus: Inhibitory concentration against human immunodeficiency virus type 1 (with Y181C resistant mutation) was determined in HeLa-CD4 MAGI assay. The format is functional, cell-based. The method, boiled down: as §1
Test [4] relates to MT4. The test can be described thus: Inhibitory concentration against nevirapine resistant strain (with Y181C mutation in HIV-1 RT gene) of human immunodeficiency virus type 1 was determined by MT-4 assay. The format is functional, cell-based.
Test [5] deals with HeLa. Description: Inhibitory concentration against human immunodeficiency virus type 1 (with V108I resistant mutation) was determined in HeLa-CD4 MAGI assay. The format is functional, cell-based. The method, boiled down:
as §1

The subject of test [6] is HeLa. Description: Inhibitory concentration against human immunodeficiency virus type 1 (with K103N/G190A resistant mutation) was determined in HeLa-CD4 MAGI assay. The format is functional, cell-based. Put shortly:
as §1

The test system of test [7] is HeLa. The test can be described thus: Inhibitory concentration against human immunodeficiency virus type 1 (with K103N/V108I resistant mutation) was determined in HeLa-CD4 MAGI assay. The class given is functional, cell-based. Put shortly: as §1
The test system of test [8] is MT4. The test can be described thus: Inhibitory concentration against wild type human immunodeficiency virus type 1 was determined by MT-4 assay. The class given is functional, cell-based.
Test [9] has as its system HeLa. Description: Inhibitory concentration against human immunodeficiency virus type 1 (with G190A resistant mutation) was determined in HeLa-CD4 MAGI assay. The class given is functional, cell-based. The method, boiled down:
as §1

The subject of test [10] is MT4. The test can be described thus: Ratio of cytotoxic concentration to that of inhibitory concentration as selectivity index was determined by MT-4 assay. The format is functional, Homo sapiens. Put shortly:
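Index is the IC50 in uninfected MT4 cells divided by the antiviral IC50 in MT4 cells infected with wild-type HIV-1 or the nevirapine-resistant strain carrying RT mutation Y181C.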

For test [11], the system named is HeLa. Description: Inhibitory concentration against human immunodeficiency virus type 1 (with V108I/Y181C resistant mutation) was determined in HeLa-CD4 MAGI assay. The class given is functional, cell-based. Put shortly:
as §1

In test [12] the test system is HeLa. The test can be described thus: Inhibitory concentration against human immunodeficiency virus type 1 (with K103N resistant mutation) was determined in HeLa-CD4 MAGI assay. The format is functional, cell-based. The method, boiled down:
as §1

Test [13] relates to HeLa. The test can be described thus: Inhibitory concentration against human immunodeficiency virus type 1 (with V106A resistant mutation) was determined in HeLa-CD4 MAGI assay. The format is functional, cell-based. The method, boiled down:
as §1

Test [14] concerns Human immunodeficiency virus 1. The test can be described thus: Inhibitory concentration against wild type human immunodeficiency virus type 1 was determined by recombinant virus assay. The format is functional, organism-based. Put shortly: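 Isogenic recombinant HIV-1 carrying wild-type RT, tested in parallel with a panel of NNRTI-resistant RT mutants built on the same background; activity reported as IC50.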

In test [15] the test system is HeLa. The test can be described thus: Inhibitory concentration against human immunodeficiency virus type 1 (with V106A/Y181C resistant mutation) was determined in HeLa-CD4 MAGI assay. The format is functional, cell-based. Put shortly: as §1

In the case of `CC(C)c1c(O)nc2ccc(Cl)cc2c1OC#CC1CC1`, the IC50 worked out at 18 nM in the test on HeLa [1]; 620 nM in the test with HeLa [2]; 39 nM in the test with HeLa [3]; 31 nM in the test on MT4 [4]; 36 nM in the test on HeLa [5]; 52 nM in the test on HeLa [6]. In addition, the IC50 in the test with HeLa [7] is 1200 nM; in the test with MT4 [8], 24 nM; in the test with HeLa [9] it was 3 nM; in the test on HeLa [11] it was 120 nM; with HeLa [12], 320 nM; with HeLa [13], 57 nM. The IC50 in test [14] was determined as 16 nM; in the test with HeLa [15], 120 nM. For the same molecule, in the test with MT4 [10], the Ratio was more than 8000.

As to `CCCc1c(O)nc2ccc(Cl)cc2c1OC#CC1CC1`, the IC50 stood at 70 nM in the test with HeLa [1]; 1800 nM with HeLa [2]; 92 nM in the test with HeLa [3]; 120 nM in the test on MT4 [4]; 60 nM with HeLa [5]; 300 nM with HeLa [6]. The IC50 is 1400 nM in the test with HeLa [7]; 109 nM with MT4 [8]; 15 nM in the test on HeLa [9]; 230 nM with HeLa [11]; more than 2000 nM in the test on HeLa [12]; 220 nM in the test with HeLa [13]. Besides, the values for the IC50 (in test [14]; in the test with HeLa [15]) were 38 nM and 120 nM, respectively. Besides, in the test with MT4 [10], the Ratio was more than 8000.

With `CCC(C)C#COc1c(C(C)C)c(O)nc2ccc(F)cc12` (stereo not given), the IC50 in the test with HeLa [1] was 21 nM; with HeLa [2], 640 nM; with HeLa [3], 84 nM; with MT4 [4], 32 nM; in the test on HeLa [5] it was 110 nM; in the test with HeLa [6], 230 nM. The IC50 is more than 2000 nM in the test on HeLa [7]; 17 nM with MT4 [8]; 21 nM in the test on HeLa [9]; 140 nM in the test with HeLa [11]; 540 nM in the test with HeLa [12]; 420 nM in the test with HeLa [13]. Further, the IC50 in [14] was found to be 28 nM; in the test on HeLa [15], 130 nM. The Ratio in the test with MT4 [10] was more than 6500.

`CCCc1c(O)nc2ccc(Cl)cc2c1OC1CCC1`: the IC50 in the test with HeLa [1] is 290 nM; with HeLa [2] it was more than 2000 nM; in the test with HeLa [3], 1700 nM; in the test with MT4 [4] it was 2500 nM; in the test on HeLa [5], 690 nM; with HeLa [6], more than 2000 nM. Besides, the IC50 in the test on HeLa [7] was more than 2000 nM; with MT4 [8], 470 nM; with HeLa [9], 220 nM; with HeLa [11], more than 2000 nM; in the test on HeLa [12] it was more than 2000 nM; in the test with HeLa [13], more than 2000 nM. The IC50 in test [14] was 300 nM; in the test on HeLa [15], more than 2000 nM. Moreover, in the test with MT4 [10], the Ratio is listed as more than 8000.

On to `Cc1c(O)nc2ccc(F)cc2c1OCC1CCC1`, for which the half-maximal inhibitory concentration (IC50) in the test on HeLa [1] was 840 nM; with HeLa [2], more than 2000 nM; in the test with HeLa [3] it was more than 2000 nM; with MT4 [4], 3900 nM; with HeLa [5] it was 1700 nM; in the test with HeLa [6], more than 2000 nM. For the same molecule, the IC50 in the test with HeLa [7] was more than 2000 nM; with MT4 [8] it was 990 nM; in the test on HeLa [9], 250 nM; with HeLa [11], more than 2000 nM; in the test with HeLa [12] it was more than 2000 nM; in the test with HeLa [13], more than 2000 nM. In addition, the IC50 in test [14] was 610 nM; with HeLa [15] it was more than 2000 nM. For the same molecule, the Ratio in the test on MT4 [10] is recorded as more than 8000.

Take `CCCc1c(O)nc2ccc(Cl)cc2c1OCC1CC1`: the IC50 in the test on HeLa [1] was 89 nM; in the test on HeLa [2], more than 2000 nM; in the test on HeLa [3], 210 nM; in the test on MT4 [4], 8300 nM; with HeLa [5] it was 200 nM; with HeLa [6] it was more than 2000 nM. In addition, the IC50 in the test on HeLa [7] was more than 2000 nM; in the test with MT4 [8] it was 1100 nM; in the test on HeLa [9], 49 nM; in the test on HeLa [11], 1700 nM; with HeLa [12] it was more than 2000 nM; in the test on HeLa [13], 630 nM. In addition, the IC50 was 120 nM in test [14] and more than 2000 nM in the test with HeLa [15]. Also, the Ratio in the test with MT4 [10] is recorded as more than 40000.
